Screening results deposited in PubChem BioAssay by several laboratories.
PG9 Ab binder = binders of HIV-1 gp120 antibody PG9, primary screen, biochemical, TR-FRET | HIV-1 gp120 / PG9 antibody interaction | TR-FRET gp120-PG9 antibody binding | inhibition, % at 6.7 µM | 360,000 compounds, 0.43% hits; in the data active = inhibition above about 8.5%
NR2E3 ag-1 = NR2E3 agonists in two-hybrid cells, primary screen, cell-based, luminescence, CHO-S, Gal4-NCOR/VP16-NR2E3 | inhibition of corepressor binding, % at 3.98 µM | 360,000 compounds, 0.35% hits | luciferase;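 active = inhibition above the mean of all tested compounds plus 3 SD, cut at about 70% in these data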;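 note: higher means lower luciferase signal from less NR2E3 corepressor binding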
Target sequence (Q9Y5X4 whole entry, looked up, the tested form may be a part): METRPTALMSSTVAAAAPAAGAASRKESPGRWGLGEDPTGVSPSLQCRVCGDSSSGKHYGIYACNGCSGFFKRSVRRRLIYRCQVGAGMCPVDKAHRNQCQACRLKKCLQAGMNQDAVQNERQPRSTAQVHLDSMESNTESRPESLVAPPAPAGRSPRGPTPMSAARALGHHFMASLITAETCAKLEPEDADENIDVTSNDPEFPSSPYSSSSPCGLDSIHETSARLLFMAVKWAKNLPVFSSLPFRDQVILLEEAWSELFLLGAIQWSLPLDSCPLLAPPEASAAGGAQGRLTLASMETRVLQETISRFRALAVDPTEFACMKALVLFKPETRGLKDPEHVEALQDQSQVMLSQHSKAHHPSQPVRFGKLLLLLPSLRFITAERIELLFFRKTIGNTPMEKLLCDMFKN
NR2E3 ag-2 = inhibitors of NR2E3-RetCOR corepressor binding, primary screen, NR2E3 agonist project, biochemical, TR-FRET, GST-NR2E3, biotin-RetCOR. Photoreceptor-specific nuclear receptor (Homo sapiens), Q9Y5X4. AID 2300, 2010. 1536-well. 320,000 compounds, 0.12% hits. inhibition of corepressor binding, % at 4.78 µM;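 active = percent inhibition above the cutoff of mean plus 3 SD of all tested compounds, set per screening campaign, cut at about 20% in these data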
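System: GST-NR2E3 and biotin-RetCOR proteins; probe or stimulus: 7 nM biotin-RetCOR; doses: compound at 4.8 µM, single dose; schedule: Compound–protein incubation for 5 h at 4 °C; detection: time-resolved FRET; read-out: percent inhibition; controls: biotin wells as high control, 0.6% DMSO wells as low control; format: 1536-well plates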
rCAG RNA binder = binders of r(CAG) RNA repeats, primary screen, biochemical, fluorescence. r(CAG) RNA repeat, TO-PRO-1 dye displacement fluorescence. inhibition, % at 3 µM. 370,000 compounds, 1.3% hits;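 active = inhibition above the plate cutoff, the mean of all test compounds on that plate plus 3 SD, cut at about 35% in these data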;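 note: higher means more dye released from RNA so lower well fluorescence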
Rev-erbA mod = modulators of Rev-erb alpha DNA binding, primary screen, biochemical, FITC-DNA, fluorescence polarization, uHTS; Nuclear receptor subfamily 1 group D member 1 (Homo sapiens), P20393; Rev-erbα–FITC-DNA binding, 90 min; activity, % at 10 µM; 370,000 compounds, 0.79% hits; AID 1259318, 2017;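 active = activity above about 14%, limit read from the data; passing the limit was not always enough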
rCAG binder conf = small molecules binding CAG repeat RNA – biochemical, fluorescence, confirmation. 4,300 compounds, 70% hits. r(CAG) RNA repeat, TO-PRO-1 dye displacement fluorescence. inhibition, % at 3 µM. shares compounds with rCAG RNA binder;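 active = inhibition above a per-plate cutoff, the mean inhibition of sample wells plus 3 SD, cut at about 35% in these data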;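 note: loss of TO-PRO-1 fluorescence as compound displaces dye from 1x1 AA loop RNA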
dCAG dye counter = displacement of TO-PRO-1 from CAG DNA duplex, counter-screen for rCAG RNA repeat binder project, biochemical, fluorescence, TO-PRO-1 dye, d(CAG) DNA oligo; AID 652068, 2013; inhibition, % at 3 µM; shares compounds with rCAG RNA binder; 4,300 compounds, 94% hits; d(CAG) DNA oligo TO-PRO-1 dye displacement;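 active = inhibition above its plate's cutoff, the mean test-well inhibition plus 3 SD, cut at about 4.8% in these data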;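 note: hits displace the dye from DNA and so lower well fluorescence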
dCAG dye DR = inhibitors of DNA CAG/GTC TO-PRO-1 complex, dose response, counter-screen for rCAG RNA repeat binder project, biochemical, fluorescence, TO-PRO-1 dye; 250 compounds, 20% hits; IC50, µM; AID 686960, 2013; shares compounds with rCAG RNA binder; DNA CAG/GTC duplex TO-PRO-1 dye displacement fluorescence; in the data active = IC50 below about 10 µM
Large screens that a line does not name were inactive (follow-up assays come after a bar, where shown). A selection: hits, their analogues and other compounds. The true share with any hit is near 2.6%.

COCCNC(=O)C1CCCN(C(=O)c2cncc(Br)c2)CC1 (stereo not given)	none (no result: NR2E3 ag-2)
O=C(/C=C/c1cccs1)NC(=S)Nc1ccc(S(=O)(=O)Nc2ccccc2C(F)(F)F)cc1	rCAG RNA binder 56.1 | rCAG binder conf 70.1 | dCAG dye counter 32.5 | dCAG dye DR inactive
CC(C)CC(=NNC(=O)c1ccncc1)c1cc(Cl)ccc1O	none (no result: NR2E3 ag-2)
CCCCNc1cccc2c1S(=O)(=O)N[C@H](C)CO2	none (no result: NR2E3 ag-1, NR2E3 ag-2)
CCCS(=O)(=O)Nc1ccc(N2CCCCC2)c(S(=O)(=O)Nc2ccccc2OC)c1	none (no result: NR2E3 ag-2)
CN(C)c1ccc(O)c2c1CC1CC3[C@@H](N(C)C)C(=O)C(C(N)=O)=C(O)[C@]3(O)C(=O)C1=C2O (stereo not given in full)	rCAG RNA binder 63.8 | rCAG binder conf 46.3 | dCAG dye counter 18.5
COc1ccc(-c2nnc(SCC(=O)Nc3ccc(S(=O)(=O)Nc4nccs4)cc3)n2-c2ccc(OC)cc2)cc1	rCAG RNA binder 64 (no result: PG9 Ab binder, NR2E3 ag-1, NR2E3 ag-2) | rCAG binder conf 58 | dCAG dye counter 28
COc1ccc(S(=O)(=O)N2CCCCC2)cc1NC(=O)c1c(F)cccc1Cl	none (no result: NR2E3 ag-2)
COc1ccc(CSc2nnc(SCC(=O)Nc3ccc(S(N)(=O)=O)cc3)s2)cc1	none (no result: PG9 Ab binder, NR2E3 ag-1, NR2E3 ag-2)
O=C(Nc1ccc(Cl)c(Cl)c1)Nc1ccccc1NS(=O)(=O)c1cccs1	rCAG RNA binder 42 | rCAG binder conf inactive | dCAG dye counter 9.4
S=c1[nH]nc(-c2cc(-c3ccccc3)n[nH]2)n1/N=C/c1cccc(Cl)c1	rCAG RNA binder 35 | rCAG binder conf 70 | dCAG dye counter 32 | dCAG dye DR inactive
COC(=O)Cn1c(=O)c2c(n(Cc3ccccc3)c1=O)N/C(=C/c1ccc(OC)cc1)C2=O	rCAG RNA binder 75 | rCAG binder conf 79 | dCAG dye counter 34 | dCAG dye DR 4
CCc1ccc(NC(=O)C(C)OC(=O)c2ccc(NS(=O)(=O)c3ccc(C)c([N+](=O)[O-])c3)cc2)cc1 (stereo not given)	rCAG RNA binder 85.5 | rCAG binder conf 82.5 | dCAG dye counter 48.4
O=C(COC(=O)c1cc(-c2ccc(Cl)s2)nc2ccccc12)NCc1ccco1	rCAG RNA binder 36.5 | rCAG binder conf inactive | dCAG dye counter 6.6
CCOC(=O)c1ccccc1-c1csc(NS(=O)(=O)c2ccc(Cl)cc2)n1	rCAG RNA binder 76 | rCAG binder conf 70 | dCAG dye counter 33 | dCAG dye DR inactive
O=c1cc(-c2ccc(O)c(O)c2)oc2ccc3ccccc3c12	rCAG RNA binder 41 (no result: NR2E3 ag-2) | rCAG binder conf 59 | dCAG dye counter 28
CCCCNC(=O)NS(=O)(=O)c1ccc(NC(=O)CSc2ncnc3scc(-c4ccc(C)cc4)c23)cc1	rCAG RNA binder 77.2 (no result: PG9 Ab binder, NR2E3 ag-1, NR2E3 ag-2) | rCAG binder conf 70.2 | dCAG dye counter 31.8 | dCAG dye DR inactive
O=C(CSc1nnc(-c2cccnc2)n1-c1ccc(Cl)cc1)Nc1ccc(S(=O)(=O)Nc2nccs2)cc1	rCAG RNA binder 59 (no result: PG9 Ab binder, NR2E3 ag-1, NR2E3 ag-2) | rCAG binder conf 63 | dCAG dye counter 22
COc1ccc(-n2c(SCC(=O)Nc3ccc(Cl)cc3)nc(O)c(Cc3ccccc3)c2=O)cc1	rCAG RNA binder 62.5 | rCAG binder conf 53.9 | dCAG dye counter 19.7
CC(C)N1C(=O)S/C(=C\c2ccc(-c3ccc(Cl)c(C(=O)O)c3)o2)C1=O	rCAG RNA binder 50.6 | rCAG binder conf 46.9 | dCAG dye counter 15.7
O=C(NNC(=S)Nc1cccc(C(F)(F)F)c1)c1cccc(Cl)c1	rCAG RNA binder 46.9 | rCAG binder conf 47.9 | dCAG dye counter 14.1
CCC1=NN2C(=N)/C(=C\c3ccc(SCc4ccco4)o3)C(=O)N=C2S1	rCAG RNA binder 65 | rCAG binder conf 56 | dCAG dye counter 20
COC(=O)[C@]12C[C@H](CC(=O)N3CCOCC3)C(=O)N(Cc3ccc4c(c3)OCO4)C1=C[C@H](C(C)(C)C)O[C@@H]2C	none (no result: NR2E3 ag-1, NR2E3 ag-2)
Cc1cccc(-n2ncc3c2CCCC3NC(=O)c2ccc[n+]([O-])c2)c1C (stereo not given)	none
Cn1c(SCC(=O)Nc2nc3ccccc3s2)nnc1-c1ccccc1	none
Cc1nn(-c2ccccc2)c2sc(-c3nnc(SCC(=O)O)o3)cc12	rCAG RNA binder 46 | rCAG binder conf 56 | dCAG dye counter 15
Cc1cc(Br)cn2c(Cc3ccccc3C(F)(F)F)c(-c3cccc(Br)c3)nc12	rCAG RNA binder 47 (no result: NR2E3 ag-2) | rCAG binder conf inactive | dCAG dye counter inactive
CC1Cc2cc(/C(O)=C3/C(=O)C(=O)N(CCCn4ccnc4)C3c3ccc(F)cc3)ccc2O1 (stereo not given)	none
CC[C@H]1OC(=O)[C@H](C)[C@@H](O[C@H]2C[C@@](C)(OC)[C@@H](O)[C@H](C)O2)[C@H](C)[C@@H](O[C@@H]2O[C@H](C)C[C@H](N(C)C)[C@H]2O)[C@](C)(O)C[C@@H](C)/C(=N\OCOCCOC)[C@H](C)[C@@H](O)[C@]1(C)O	none (no result: PG9 Ab binder, NR2E3 ag-1, NR2E3 ag-2, rCAG RNA binder)
CC1CCCN(S(=O)(=O)c2ccc(C(=O)Nc3nnc(C4CC4)o3)cc2)C1 (stereo not given)	none
CN(CCO)C(=O)c1nc[nH]c1C(=O)N1CCN(c2ccccc2)CC1	none (no result: NR2E3 ag-1, NR2E3 ag-2)
O=C(CSc1nc2[nH]c(=O)cc(O)c2s1)Nc1ccc(Cl)c(C(F)(F)F)c1	rCAG RNA binder 41 | rCAG binder conf inactive | dCAG dye counter 11
O=c1cc(-c2ccc(O)c(O)c2)oc2c1ccc1ccccc12	rCAG RNA binder 57 | rCAG binder conf 61 | dCAG dye counter 28
COc1ccc([C@H]2C[C@H](n3cc(C4CC4)nn3)[C@@H](O)CN2C(=O)C2CCCCC2)cc1	none (no result: NR2E3 ag-2)
O=C(CSc1ncnc2scc(-c3ccccc3)c12)Nc1ccc(C(=O)O)cc1	rCAG RNA binder 34.5 | rCAG binder conf 34.7 | dCAG dye counter 10.1
O=C(O)c1cc(-c2c[nH]c3ccccc23)nc2ccc3ccccc3c12	rCAG RNA binder 52 | rCAG binder conf 45 | dCAG dye counter 11
Cc1ccc2nc(-c3cccc(Br)c3)c(Cc3cccc(Cl)c3)n2c1	none (no result: NR2E3 ag-2)
CC1(C(=O)Nc2ccc(S(=O)(=O)Nc3ncccn3)cc2)CCCC1	none (no result: NR2E3 ag-2)
